From ChEMBL document CHEMBL3758132, “Dissecting structure-activity-relationships of crebinostat: Brain penetrant HDAC inhibitors for neuroepigenetic regulation” (Bioorg Med Chem Lett, 2016)
Calls of active or inactive are those of the source. The rule behind the calls is not given here.

Assays:
[1] = Cmax in C57BL/6 mouse brain at 25 mg/kg, ip after 6 hrs by LC/MS/MS analysis; type: ADME, organism-based; set-up: dose 25 mg/kg, route intraperitoneal
Procedure, shortened: (§1)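 Mice dosed intraperitoneally at 25 mg/kg. Brains and peripheral blood were collected at each point of a 6-point time course, three mice per time point. Compound concentration was measured in processed brain and blood samples. PK parameters were derived from the concentration-time profiles.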

Histone deacetylase 2 = Histone deacetylase 2 (Homo sapiens, UniProt Q92769); assay: Inhibition of human recombinant HDAC2 using acetyllysine tripeptide coupled with 7-amino-4-methylcoumarin as substrate by fluorescence assay
[2] = molecular target: Histone deacetylase 5 (Homo sapiens) (UniProt Q9UQL6); assay: Inhibition of human recombinant HDAC5 using acetyllysine tripeptide coupled with 7-amino-4-methylcoumarin as substrate by fluorescence assay
[3] = Cmax in C57BL/6 mouse plasma at 25 mg/kg, ip after 1 hr by LC/MS/MS analysis; type: ADME, organism-based; set-up: dose 25 mg/kg, route intraperitoneal; procedure, shortened: as §1
[4] = Cmax in C57BL/6 mouse plasma at 25 mg/kg, ip after 12 hrs by LC/MS/MS analysis; type: ADME, organism-based; set-up: dose 25 mg/kg, route intraperitoneal; procedure, shortened: as §1
[5] = AUCinfinity in C57BL/6 mouse plasma at 25 mg/kg, ip after 0.5 to 24 hrs by LC/MS/MS analysis; type: ADME, organism-based; set-up: dose 25 mg/kg, route intraperitoneal, time infinity; procedure, shortened: as §1
[6] = Apparent clearance in C57BL/6 mouse plasma at 25 mg/kg, ip after 0.5 to 24 hrs by LC/MS/MS analysis; type: ADME, organism-based; procedure, shortened: as §1
[7] = Cmax in C57BL/6 mouse plasma at 25 mg/kg, ip after 6 hrs by LC/MS/MS analysis; type: ADME, organism-based; set-up: dose 25 mg/kg, route intraperitoneal; procedure, shortened: as §1
[8] = Cmax in C57BL/6 mouse plasma at 25 mg/kg, ip after 0.5 hrs by LC/MS/MS analysis; type: ADME, organism-based; set-up: dose 25 mg/kg, route intraperitoneal; procedure, shortened: as §1
[9] = Cmax in C57BL/6 mouse brain at 25 mg/kg, ip after 24 hrs by LC/MS/MS analysis; type: ADME, organism-based; set-up: dose 25 mg/kg, route intraperitoneal; procedure, shortened: as §1
[10] = Tmax in C57BL/6 mouse brain at 25 mg/kg, ip after 0.5 to 24 hrs by LC/MS/MS analysis; type: ADME, organism-based; procedure, shortened: as §1
[11] = Inhibition of HDAC in mouse forebrain primary neurons assessed as acetylation of histone H3K9 after 24 hrs by immunofluorescence assay
[12] = Mean Residence time up to the last quantifiable time-point in C57BL/6 mouse plasma at 25 mg/kg, ip after 0.5 to 24 hrs by LC/MS/MS analysis; type: ADME, organism-based; procedure, shortened: as §1
[13] = molecular target: T1, Protein deacetylase HDAC6 (Homo sapiens, UniProt Q9UBN7); assay: Inhibition of human recombinant HDAC6 using acetyllysine tripeptide coupled with 7-amino-4-methylcoumarin as substrate by fluorescence assay
T1 sequence (Q9UBN7 whole entry): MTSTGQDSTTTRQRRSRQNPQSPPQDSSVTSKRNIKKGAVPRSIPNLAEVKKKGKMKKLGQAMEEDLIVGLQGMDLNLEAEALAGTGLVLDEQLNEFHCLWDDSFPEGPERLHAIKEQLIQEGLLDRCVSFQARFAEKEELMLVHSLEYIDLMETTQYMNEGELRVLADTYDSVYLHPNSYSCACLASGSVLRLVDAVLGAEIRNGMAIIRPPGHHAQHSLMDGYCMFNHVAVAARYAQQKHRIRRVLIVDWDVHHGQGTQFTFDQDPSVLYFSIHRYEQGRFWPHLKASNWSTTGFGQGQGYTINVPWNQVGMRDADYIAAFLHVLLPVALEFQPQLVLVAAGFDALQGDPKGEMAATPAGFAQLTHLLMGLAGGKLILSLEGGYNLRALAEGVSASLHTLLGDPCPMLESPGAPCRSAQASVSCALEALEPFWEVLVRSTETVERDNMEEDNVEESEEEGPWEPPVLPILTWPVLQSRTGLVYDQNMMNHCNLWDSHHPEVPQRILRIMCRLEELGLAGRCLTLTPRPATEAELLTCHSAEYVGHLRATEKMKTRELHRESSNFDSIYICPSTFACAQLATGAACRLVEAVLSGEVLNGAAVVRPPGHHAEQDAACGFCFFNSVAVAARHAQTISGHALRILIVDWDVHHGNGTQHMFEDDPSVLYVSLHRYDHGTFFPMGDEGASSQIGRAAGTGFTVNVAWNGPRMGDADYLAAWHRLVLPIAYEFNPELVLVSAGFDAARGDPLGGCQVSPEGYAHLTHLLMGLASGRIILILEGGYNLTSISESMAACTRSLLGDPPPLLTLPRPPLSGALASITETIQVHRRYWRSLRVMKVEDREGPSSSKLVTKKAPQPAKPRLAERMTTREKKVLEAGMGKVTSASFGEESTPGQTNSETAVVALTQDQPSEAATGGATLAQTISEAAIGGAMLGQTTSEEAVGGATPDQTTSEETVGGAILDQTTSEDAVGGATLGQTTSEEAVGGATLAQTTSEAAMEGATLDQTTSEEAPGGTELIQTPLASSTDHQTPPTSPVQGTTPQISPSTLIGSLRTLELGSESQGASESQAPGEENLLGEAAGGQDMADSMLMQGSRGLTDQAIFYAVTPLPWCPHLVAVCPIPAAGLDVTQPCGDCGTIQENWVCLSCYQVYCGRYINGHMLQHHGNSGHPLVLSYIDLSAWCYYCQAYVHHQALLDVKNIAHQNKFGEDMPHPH

[14] = Tmax in C57BL/6 mouse plasma at 25 mg/kg, ip after 0.5 to 24 hrs by LC/MS/MS analysis; type: ADME, organism-based; procedure, shortened: as §1
[15] = Cmax in C57BL/6 mouse plasma at 25 mg/kg, ip after 2 hrs by LC/MS/MS analysis; type: ADME, organism-based; set-up: dose 25 mg/kg, route intraperitoneal; procedure, shortened: as §1
[16] = Ratio of drug level in brain to plasma in C57BL/6 mouse at 25 mg/kg, ip after 0.5 to 2 hrs by LC/MS/MS analysis; type: ADME, organism-based; details: brain and plasma, read-out: BPR
Procedure, shortened: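 Intraperitoneal dose of 25 mg/kg in mice, three animals per time point. Compound levels in processed brain and in peripheral blood were measured at matched times. Individual brain-to-plasma concentration ratios were calculated for the 0.5 to 2 h time points.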

Histone deacetylase 1 = Histone deacetylase 1 (Homo sapiens, UniProt Q13547); assay: Inhibition of human recombinant HDAC1 using acetyllysine tripeptide coupled with 7-amino-4-methylcoumarin as substrate by fluorescence assay
Mus musculus [17] = assay: Half life in C57BL/6 mouse plasma at 25 mg/kg, ip after 0.5 to 24 hrs by LC/MS/MS analysis; type: ADME, organism-based; details: in vivo; procedure, shortened: as §1
[18] = Cmax in C57BL/6 mouse brain at 25 mg/kg, ip after 1 hr by LC/MS/MS analysis; type: ADME, organism-based; set-up: dose 25 mg/kg, route intraperitoneal; procedure, shortened: as §1
[19] = AUClast in C57BL/6 mouse brain at 25 mg/kg, ip after 0.5 to 24 hrs by LC/MS/MS analysis; type: ADME, organism-based; procedure, shortened: as §1
Histone deacetylase 3 = Histone deacetylase 3 (Homo sapiens, UniProt O15379); assay: Inhibition of human recombinant HDAC3 using acetyllysine tripeptide coupled with 7-amino-4-methylcoumarin as substrate by fluorescence assay
[20] = Cmax in C57BL/6 mouse brain at 25 mg/kg, ip after 0.5 hrs by LC/MS/MS analysis; type: ADME, organism-based; set-up: dose 25 mg/kg, route intraperitoneal; procedure, shortened: as §1
[21] = Cmax in C57BL/6 mouse brain at 25 mg/kg, ip after 2 hrs by LC/MS/MS analysis; type: ADME, organism-based; set-up: dose 25 mg/kg, route intraperitoneal; procedure, shortened: as §1
[22] = Cmax in C57BL/6 mouse plasma at 25 mg/kg, ip after 24 hrs by LC/MS/MS analysis; type: ADME, organism-based; set-up: dose 25 mg/kg, route intraperitoneal; procedure, shortened: as §1
[23] = AUClast in C57BL/6 mouse plasma at 25 mg/kg, ip after 0.5 to 24 hrs by LC/MS/MS analysis; type: ADME, organism-based; procedure, shortened: as §1
Mus musculus [24] = species: Mus musculus; assay: Inhibition of HDAC in mouse forebrain primary neurons assessed as acetylation of histone H4K12 at 1 to 10 uM after 24 hrs by immunofluorescence assay
Procedure, shortened: (§2)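 Mouse forebrain primary neuronal cultures (DIV13–14) treated 24 h at 1 and 10 μM, n=3. Cells fixed and immunostained for H3K9ac or H4K12ac; nuclear fluorescence intensity quantified by imaging. […] Mean ± SEM; unpaired t-test.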

Mus musculus [25] = species: Mus musculus; assay: Inhibition of HDAC in mouse forebrain primary neurons assessed as acetylation of histone H3K9 at 1 to 10 uM after 24 hrs by immunofluorescence assay; procedure, shortened: as §2

Histone deacetylase 3, sequence (O15379 whole entry): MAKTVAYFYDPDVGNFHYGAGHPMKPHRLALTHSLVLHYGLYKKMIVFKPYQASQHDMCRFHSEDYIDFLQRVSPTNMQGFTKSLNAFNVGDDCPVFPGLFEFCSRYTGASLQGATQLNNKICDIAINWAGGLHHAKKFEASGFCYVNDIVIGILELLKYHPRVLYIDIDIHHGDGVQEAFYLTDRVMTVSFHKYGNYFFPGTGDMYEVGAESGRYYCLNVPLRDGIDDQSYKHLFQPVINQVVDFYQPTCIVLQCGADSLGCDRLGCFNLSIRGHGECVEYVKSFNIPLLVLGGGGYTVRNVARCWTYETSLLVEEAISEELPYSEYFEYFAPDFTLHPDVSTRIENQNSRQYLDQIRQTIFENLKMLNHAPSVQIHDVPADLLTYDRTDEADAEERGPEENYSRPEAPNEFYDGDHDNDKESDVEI
Histone deacetylase 1, sequence (Q13547 whole entry): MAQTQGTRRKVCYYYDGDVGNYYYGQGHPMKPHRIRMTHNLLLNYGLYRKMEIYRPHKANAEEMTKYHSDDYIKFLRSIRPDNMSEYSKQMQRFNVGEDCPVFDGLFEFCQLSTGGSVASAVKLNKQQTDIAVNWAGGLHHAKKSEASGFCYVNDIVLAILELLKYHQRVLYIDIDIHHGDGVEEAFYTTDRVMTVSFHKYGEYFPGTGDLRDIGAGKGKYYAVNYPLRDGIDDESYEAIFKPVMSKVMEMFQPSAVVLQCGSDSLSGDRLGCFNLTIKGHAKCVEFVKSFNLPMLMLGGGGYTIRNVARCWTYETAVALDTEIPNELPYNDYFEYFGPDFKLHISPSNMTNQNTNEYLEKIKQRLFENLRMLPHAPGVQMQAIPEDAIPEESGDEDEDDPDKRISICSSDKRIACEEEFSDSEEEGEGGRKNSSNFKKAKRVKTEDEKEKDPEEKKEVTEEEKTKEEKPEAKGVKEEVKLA
Histone deacetylase 2, sequence (Q92769 whole entry): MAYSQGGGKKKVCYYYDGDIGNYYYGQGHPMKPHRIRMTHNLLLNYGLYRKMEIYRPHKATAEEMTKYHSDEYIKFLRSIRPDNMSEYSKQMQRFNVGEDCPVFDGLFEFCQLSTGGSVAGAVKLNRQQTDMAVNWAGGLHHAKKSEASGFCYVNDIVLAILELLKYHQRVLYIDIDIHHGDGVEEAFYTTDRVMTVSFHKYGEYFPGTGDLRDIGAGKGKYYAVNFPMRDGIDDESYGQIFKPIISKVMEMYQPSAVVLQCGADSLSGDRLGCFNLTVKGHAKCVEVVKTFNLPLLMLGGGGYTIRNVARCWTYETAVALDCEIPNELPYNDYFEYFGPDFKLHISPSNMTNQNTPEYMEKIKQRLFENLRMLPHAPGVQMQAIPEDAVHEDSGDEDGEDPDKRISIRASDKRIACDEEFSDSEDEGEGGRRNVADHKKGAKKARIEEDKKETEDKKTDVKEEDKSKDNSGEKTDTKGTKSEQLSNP
Histone deacetylase 5 (Homo sapiens), sequence (Q9UQL6 whole entry): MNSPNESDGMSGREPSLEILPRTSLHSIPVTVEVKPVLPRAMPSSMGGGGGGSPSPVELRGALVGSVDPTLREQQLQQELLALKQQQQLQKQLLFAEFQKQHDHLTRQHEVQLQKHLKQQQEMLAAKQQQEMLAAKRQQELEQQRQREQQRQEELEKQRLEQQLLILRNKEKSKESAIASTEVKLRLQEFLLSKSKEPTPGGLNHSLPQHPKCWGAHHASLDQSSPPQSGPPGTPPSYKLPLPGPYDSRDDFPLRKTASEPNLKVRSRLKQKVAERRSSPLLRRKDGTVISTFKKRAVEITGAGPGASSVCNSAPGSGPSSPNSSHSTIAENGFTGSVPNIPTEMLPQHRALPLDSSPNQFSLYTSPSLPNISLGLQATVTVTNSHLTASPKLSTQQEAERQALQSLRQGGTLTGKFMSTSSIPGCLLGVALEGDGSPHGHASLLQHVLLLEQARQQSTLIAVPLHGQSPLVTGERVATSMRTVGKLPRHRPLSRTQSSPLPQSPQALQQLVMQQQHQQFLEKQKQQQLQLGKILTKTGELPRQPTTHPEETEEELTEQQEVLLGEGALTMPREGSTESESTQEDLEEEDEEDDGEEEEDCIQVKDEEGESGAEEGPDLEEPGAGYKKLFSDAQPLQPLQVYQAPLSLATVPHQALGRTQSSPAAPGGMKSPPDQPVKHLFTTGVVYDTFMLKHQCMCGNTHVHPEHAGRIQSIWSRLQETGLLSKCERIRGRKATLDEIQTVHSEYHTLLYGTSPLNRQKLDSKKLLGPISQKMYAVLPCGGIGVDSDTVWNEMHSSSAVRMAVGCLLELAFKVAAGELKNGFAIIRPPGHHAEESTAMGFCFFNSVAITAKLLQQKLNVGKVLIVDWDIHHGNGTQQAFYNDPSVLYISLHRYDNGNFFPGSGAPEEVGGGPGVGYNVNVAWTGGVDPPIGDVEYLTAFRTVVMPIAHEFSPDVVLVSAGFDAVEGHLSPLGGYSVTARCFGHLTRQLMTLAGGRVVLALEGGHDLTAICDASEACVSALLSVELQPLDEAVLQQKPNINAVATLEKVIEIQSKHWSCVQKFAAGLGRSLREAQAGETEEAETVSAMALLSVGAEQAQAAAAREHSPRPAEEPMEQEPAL

Compound: O=C(CCCCCC(=O)N/N=C/c1ccc(-c2cccnc2)cc1)NO
- Cmax [1]: 13.5 nM
- IC50 (Histone deacetylase 2): 10.8 nM
- inhibition [2]: inactive
- Cmax [3]: 1900 nM
- Cmax [4]: 6.45 nM
- AUC(0-inf) [5]: 5.42 µM·h
- CL/F [6]: 217 mL/min/kg
- Cmax [7]: 14.9 nM
- Cmax [8]: 1670 nM
- Cmax [9]: 9.73 nM
- Tmax [10]: 1 h
- EC50 [11]: 140 nM
- MRT [12]: 1.6 h
- IC50 [13]: 0.5 nM
- Tmax [14]: 1 h
- Cmax [15]: 1220 nM
- Kp [16]: 0.03
- IC50 (Histone deacetylase 1): 1.1 nM
- t1/2 (Mus musculus [17]): 1.28 h
- Cmax [18]: 79.1 nM
- AUC(0-t) [19]: 0.12 µM·h
- IC50 (Histone deacetylase 3): 0.8 nM
- Cmax [20]: 75.7 nM
- Cmax [21]: 45.2 nM
- Cmax [22]: 3.72 nM
- AUC(0-t) [23]: 5.41 µM·h

Compound: O=C(CCCCCC(=O)N/N=C/c1ccc(-c2ccncc2)cc1)NO
- IC50 (Histone deacetylase 2): 14.2 nM
- IC50 (Histone deacetylase 1): 3.1 nM
- IC50 (Histone deacetylase 3): 1.8 nM

Compound: O=C(CCCCCCC(=O)N/N=C/c1ccc(-c2ccccc2)cc1)NO
- IC50 (Histone deacetylase 2): 1 nM
- inhibition (Mus musculus [24]): Active
- inhibition (Mus musculus [25]): Active
- IC50 (Histone deacetylase 1): 0.7 nM
- IC50 (Histone deacetylase 3): 2 nM

Compound: O=C(CCCCCC(=O)N/N=C/c1ccc(-c2cccs2)cc1)NO
- IC50 (Histone deacetylase 2): 6.3 nM
- IC50 (Histone deacetylase 1): 2.1 nM
- IC50 (Histone deacetylase 3): 1.6 nM

Compound: O=C(CCCCCC(=O)N/N=C/c1ccc(-c2ccccc2)cc1)NO
- IC50 (Histone deacetylase 2): 2.1 nM
- inhibition [2]: inactive
- EC50 [11]: 210 nM
- IC50 [13]: 0.6 nM
- IC50 (Histone deacetylase 1): 1.4 nM
- IC50 (Histone deacetylase 3): 3.4 nM
- Cmax [20]: 60 nM

Compound: Cc1ccccc1-c1ccc(/C=N/NC(=O)CCCCCC(=O)NO)cc1
- IC50 (Histone deacetylase 2): 18.8 nM
- IC50 (Histone deacetylase 1): 8 nM
- IC50 (Histone deacetylase 3): 5.4 nM

Compound: COc1ccc(Br)c(/C=N/NC(=O)CCCCCC(=O)NO)c1
- IC50 (Histone deacetylase 2): 5 nM
- IC50 (Histone deacetylase 1): 0.6 nM
- IC50 (Histone deacetylase 3): 1.2 nM

Compound: O=C(CCCCC(=O)N/N=C/c1ccc(-c2ccccc2)cc1)NO
- IC50 (Histone deacetylase 2): 33 nM
- inhibition (Mus musculus [24]): Active
- inhibition (Mus musculus [25]): Active
- IC50 (Histone deacetylase 1): 19 nM
- IC50 (Histone deacetylase 3): 61 nM

Compound: O=C(CCCCCC(=O)N/N=C/c1ccc(-c2ccccn2)cc1)NO
- IC50 (Histone deacetylase 2): 6.9 nM
- IC50 (Histone deacetylase 1): 2.3 nM
- IC50 (Histone deacetylase 3): 1.4 nM

Compound: COc1cc(O)cc(OC)c1/C=N/NC(=O)CCCCCC(=O)NO
- IC50 (Histone deacetylase 2): 108 nM
- IC50 (Histone deacetylase 1): 31.4 nM
- IC50 (Histone deacetylase 3): 25.6 nM

Compound: O=C(CCCCCC(=O)N/N=C/c1ccc(-c2cncnc2)cc1)NO
- IC50 (Histone deacetylase 2): 21 nM
- IC50 (Histone deacetylase 1): 3.2 nM
- IC50 (Histone deacetylase 3): 2.4 nM
